The results in this text go back to ChEMBL document CHEMBL4316597, “Design, Synthesis, and Biological Evaluation of Itaconic Acid Derivatives as Potential Anti-Influenza Agents” (J Med Chem, 2019).

Data set [1] concerns Influenza A virus. In words: Antiviral activity against Influenza A virus A/TW/3446/02 (H3N2) infected in MDCK cells after 72 hrs by crystal violet-staining based assay. Type of data set: functional, organism-based. Summed up:
(§1)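 Cells seeded at 2 × 10^4/well in E10 (DMEM, 10% FBS), 16–24 h at 37 °C/5% CO2, washed with DPBS, then infected at nine-fold TCID50 with or without serial compound concentrations. Influenza is run in MDCK and enterovirus/rhinovirus in RD. Incubated 72 h, fixed in 4% paraformaldehyde, stained with 0.1% crystal violet, and read for cell density. EC50 = 50% CPE inhibition by Reed–Muench; mean ± S.D. of at least three runs.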

A short description of data set [2]: Cytotoxicity against human RD cells assessed as cell death after 72 hrs by MTT assay. Type of data set: cell-based. An outline of the steps: (§2)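 MDCK or RD cells at 2 × 10^4/well in E10, overnight at 37 °C/5% CO2, DPBS wash, then exposed to graded compound concentrations for 72 h. MTT added for 3 h, formazan dissolved in DMSO, absorbance read at 570 nm. CC50 (50% cell death) by Reed–Muench.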

The nature of data set [3]: Cytotoxicity against MDCK cells assessed as cell death after 72 hrs by MTT assay. Type of data set: cell-based, Canis lupus familiaris. The settings on record: dog. An outline of the steps: as §2
Another data set relates to enterovirus D68. As to the kind of experiment: Antiviral activity against Enterovirus D68 TW/2795/2014 clade B3 infected in human RD cells after 72 hrs by crystal violet-staining based assay. Format: functional, organism-based. The settings on record: Enterovirus D, TW/2795/2014 clade B3, RD. Summed up: as §1
Data set [4] deals with Influenza A virus. As to the kind of experiment: Antiviral activity against Influenza A virus (A/WSN/33) infected in MDCK cells at 1 uM added at -1 hrs to 9 hrs post infection and measured after 9 hrs by plaque assay. Type of data set: functional, organism-based. The settings on record: A/WSN/1933(H1N1). Summed up:
(§3)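 MDCK monolayers exposed to compound (1 or 10 μM) over windows of −3, −1, 0, 3 or 6 to 9 h pi. A/WSN/33 adsorbed at MOI 0.1 from −1 to 0 h, then removed with a PBS wash. Supernatant taken at 9 h pi and titred by plaque assay, normalised to virus-only (100%). Average of three independent experiments.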

A short description of data set [5]: Selectivity ratio of CC50 for MDCK cells to EC50 for pandemic Influenza A virus A/TW/2235/09 (H1N1) SO4. Type of data set: toxicity. As to conditions: dog, read-out: Ratio CC50/EC50. Summed up:
(§4)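 MDCK cells (2 × 10^4/well, E10, 16–24 h) infected at nine-fold TCID50 with compound for 72 h, 37 °C, 5% CO2. Cells were fixed in 4% paraformaldehyde and stained with crystal violet; EC50 is from Reed–Muench. For CC50, cells had compound alone for 72 h, then MTT 3 h, DMSO, A570, Reed–Muench. SI = CC50/EC50; three independent experiments.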

For data set [6], the target named is Hemagglutinin (Influenza A virus) (UniProt B4URE7). In words: Inhibition Influenza A virus (A/WSN/33) HA infected in guinea pig RBC assessed as reduction in hemagglutination at serial dilution from 50 uM after 1 hr by HAI assay. The settings on record: Influenza A virus (A/WSN/1933(H1N1)). Summed up: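 Virus titrated on 0.5% guinea pig RBCs to define 1 HA unit; 4 HA units used. Compound two-fold serially diluted from 50 µM and mixed with virus for 30 min at room temperature, or tested without virus for direct agglutination. 0.5% RBCs then added and agglutination scored after 1 h. DMSO/RBC-only and virus-only controls included.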
Chain of Hemagglutinin (Influenza A virus) (B4URE7 as listed by the source): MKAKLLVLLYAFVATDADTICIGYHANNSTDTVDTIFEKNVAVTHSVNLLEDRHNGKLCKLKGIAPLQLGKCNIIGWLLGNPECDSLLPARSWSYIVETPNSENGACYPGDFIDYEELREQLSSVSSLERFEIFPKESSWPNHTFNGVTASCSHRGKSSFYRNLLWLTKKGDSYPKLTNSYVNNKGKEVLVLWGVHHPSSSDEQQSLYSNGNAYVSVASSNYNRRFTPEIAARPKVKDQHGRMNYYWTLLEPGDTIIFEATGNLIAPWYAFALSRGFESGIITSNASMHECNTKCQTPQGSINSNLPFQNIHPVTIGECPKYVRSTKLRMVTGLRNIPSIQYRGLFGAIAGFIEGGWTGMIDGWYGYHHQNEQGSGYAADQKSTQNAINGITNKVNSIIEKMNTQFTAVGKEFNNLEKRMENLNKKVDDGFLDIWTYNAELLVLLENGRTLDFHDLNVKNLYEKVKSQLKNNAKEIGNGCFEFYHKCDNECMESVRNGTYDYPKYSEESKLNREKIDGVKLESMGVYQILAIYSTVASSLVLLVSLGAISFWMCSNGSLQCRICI

Data set [7] deals with Influenza A virus. As to the kind of experiment: Antiviral activity against Influenza A virus (A/WSN/33) infected in MDCK cells assessed as reduction in virus-induced cytopathic effect after 72 hrs by crystal violet-staining based assay. Type of data set: functional, organism-based. The settings on record: A/WSN/1933(H1N1). Summed up: as §1
The subject of data set [8] is Enterovirus. In words: Antiviral activity against Rhinovirus 71803 infected in human RD cells after 72 hrs by crystal violet-staining based assay. Type of data set: functional, organism-based. As to conditions: Enterovirus, 71803, RD. Summed up:
as §1

A short description of data set [9]: Selectivity ratio of CC50 for MDCK cells to EC50 for Influenza A virus (A/WSN/33). Type of data set: toxicity. As to conditions: dog, read-out: Ratio CC50/EC50. Summed up: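 SI is calculated as CC50 (MDCK, 72 h MTT) divided by EC50 (72 h crystal-violet CPE assay in MDCK).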
For the next data set, the system named is Enterovirus A71. In words: Antiviral activity against Enterovirus A71 TW/4643/1998 infected in human RD cells after 72 hrs by crystal violet-staining based assay. Format: functional, organism-based. As to conditions: Enterovirus A, TW/4643/1998, RD. Summed up:
as §1

For data set [10], the system named is Influenza A virus. In words: Antiviral activity against pandemic Influenza A virus A/TW/2235/09 (H1N1) SO4 infected in MDCK cells after 72 hrs by crystal violet-staining based assay. Format: functional, organism-based. The settings on record: A/TW/2235/09 (H1N1) SO4, MDCK. An outline of the steps: as §1
In data set [11] the test system is Influenza A virus. In words: Antiviral activity against Influenza A virus (A/WSN/33) infected in MDCK cells at 1 uM added at 3 hrs to 9 hrs post infection and measured after 9 hrs by plaque assay. Type of data set: functional, organism-based. As to conditions: A/WSN/1933(H1N1). Summed up:
as §3

Data set [12] has as its system Enterovirus. As to the kind of experiment: Antiviral activity against Rhinovirus 71903 infected in human RD cells after 72 hrs by crystal violet-staining based assay. Format: functional, organism-based. The settings on record: Enterovirus, 71903, RD. An outline of the steps: as §1
Data set [13] can be described thus: Selectivity ratio of CC50 for MDCK cells to EC50 for Influenza A virus A/TW/3446/02 (H3N2). Format: toxicity. As to conditions: dog, read-out: Ratio CC50/EC50. An outline of the steps:
as §4

The next data set deals with MDCK. In words: Inhibition of CRM1 in MDCK cells infected with Influenza A virus (A/WSN/33) assessed as reduction in CRM1-mediated viral protein nuclear export by measuring reduction in NP protein distribution to cytoplasm at 1 uM measured after 9 hrs post infection by IF-staining based microscopy. Format: cell-based. The settings on record: Canis lupus familiaris. An outline of the steps:
(§5)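 MDCK cells grown on coverslips (2 × 10^5/well, 16 h), infected at MOI 0.1 for 1 h, washed, then kept in E0 with test compound (1 or 10 μM) or LMB 10 nM; DMSO 0.05% as mock. Fixed at 9 h pi in 4% paraformaldehyde and immunostained for M1, NP, NS2 or PA (1:50), with Hoechst nuclear stain. Viewed by confocal microscopy at 63×. NP nuclear/cytoplasmic intensity ratio quantified; three independent experiments.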

For data set [14], the system named is Influenza A virus. In words: Inhibition of viral protein sub-cellular distribution in Influenza A virus (A/WSN/33) infected in MDCK cells assessed as reduction in M1 protein distribution to cytoplasm at 1 uM measured after 9 hrs post infection by IF-staining based microscopy. Type of data set: functional, organism-based. As to conditions: A/WSN/1933(H1N1). Summed up: as §5

Data set [15] can be described thus: Selectivity ratio of CC50 for human RD cells to EC50 for Enterovirus A71 TW/4643/1998. Format: toxicity. The settings on record: read-out: Ratio CC50/EC50. Summed up:
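RD cells (2 × 10^4/well, DMEM 10% FBS, 16–24 h) infected with enterovirus at nine-fold TCID50 with compound, 72 h, 37 °C, 5% CO2. Cells were fixed in 4% paraformaldehyde, stained with 0.1% crystal violet, and EC50 taken by Reed–Muench. CC50 came from 72 h exposure of uninfected RD cells, MTT 3 h, A570, Reed–Muench. SI = CC50/EC50; three independent experiments.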

Calls of active or inactive are those of the source. The rule behind the calls is not given here.

On to `C=C(CC(=O)Nc1ccc(C(F)(F)F)cc1F)C(=O)Nc1ccc(C(F)(F)F)cc1F`, for which the EC50 was 0.96 µM in the data set on Influenza A virus [1]; more than 50 µM in the data set on enterovirus D68; 0.14 µM in the data set with Influenza A virus [7]; more than 50 µM in the data set with Enterovirus [8]; 6.69 µM in the data set on Enterovirus A71; 1.62 µM in the data set with Influenza A virus [10]. Besides, in the data set with Enterovirus [12], the 50% effective concentration (EC50) was more than 50 µM. For the same molecule, the figures for the CC50 at 72 h in data set [2] and in data set [3] were 9.31 µM and more than 110 µM, respectively. Moreover, the result with Influenza A virus [4] and in the data set on Influenza A virus [11] was Active. Also, the selectivity ratio in data set [5] is more than 67; in data set [9], more than 785; in data set [13], more than 114; in [15] it was 1. For the same molecule, the inhibition result (in data set [6]; with Influenza A virus [14]) was “inactive” in each case. Moreover, in the data set on MDCK, the inhibition entry is “Active”.
